In paper PMC8926318 (Iranian Journal of Biotechnology, 2021):

How the values were obtained:
human colorectal cells = details: cited from earlier work
human fibrosarcoma cells = details: by inducing apoptosis; cited from earlier work
[1] = system: HepG2 (human liver cancer cell line); assay: MTT cell viability assay, HepG2; format: cell-based; details: HepG2 cells, 48 h, only at the highest concentration (1000 µM); for viability inhibition compared with the triazole compound (in words): Fig. 5; for inhibitory activity compared with ciprofloxacin (in words): Fig. 3
Summary of the method: (§1)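 Cells kept in RPMI1640 with 10% FBS, penicillin and streptomycin (100 µg.mL-1 each) at 37 °C, 5% CO2. Plated at 10⁴ cells/well for 24 h, then given test compound at 10, 100 or 1000 µM for 48 h. MTT (5 mg.mL-1 in PBS) added for 4 h at 37 °C. Formazan dissolved in DMSO for 20 min, read at 570 nm. At least triplicate; one-way ANOVA with Tukey post hoc.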

[2] = system: LNCaP (human prostatic carcinoma cell line); assay: MTT cell viability assay, LNCaP; format: cell-based; details: LNCaP cells, 48 h, 1000 µM, p<0.01
Summary of the method: as §1

## LSGNK [C1]
Human colorectal cells
  anti-proliferative activity (in words): anti-proliferative agent

## YIGSR [C2]
Human fibrosarcoma cells
  effect on tumor growth and metastasis (in words): inhibitory effect on tumor growth and metastasis

## triazole-LSGNK [triazole-C1]
[1]
  viability inhibition compared with the triazole compound (in words): noticeable viable inhibition

## ciprofloxacin-YIGSR [Cipro-C2]
[1]
  inhibitory activity compared with ciprofloxacin (in words): more inhibitory activity

## triazole-YIGSR [triazole-C2]
[2]
  toxicity compared with unconjugated congener (in words): more significant
[1]
  viability inhibition compared with the triazole compound (in words): noticeable viable inhibition

## ciprofloxacin-LSGNK [Cipro-C1]
[1]
  inhibitory activity compared with ciprofloxacin (in words): more inhibitory activity
